These results are taken from ChEMBL document CHEMBL2375315, “Alkaloids from the deep-sea-derived fungus Aspergillus westerdijkiae DFFSCS013” (J Nat Prod, 2013).

Common to all, as to type: functional, cell-based
One assay has as its system MCF7. As to the kind of experiment: Cytotoxicity against human MCF7 cells by MTT assay. In short, it runs like this: (§1)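 Human tumour lines (erythroid leukemic K562, promyelocytic leukemia HL-60, breast adenocarcinoma MCF-7, lung carcinoma A549) exposed to compounds; viability read by MTT method, following a previously published protocol; IC50 values derived.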
In general terms: Tetrazolium assays rely on reduction of a dye to a coloured formazan, in cell work by metabolically active cells.

Another assay relates to K562. Description: Cytotoxicity against human K562 cells by MTT assay. In a few lines: as §1
The next assay deals with A549. Description: Cytotoxicity against human A549 cells by MTT assay. In a few lines: as §1
In another assay the test system is HL-60. As to the kind of experiment: Cytotoxicity against human HL60 cells by MTT assay. In short, it runs like this:
as §1

For `CC1(C)C=Cc2c(ccc3c2NC(=O)[C@@]32[C@@H](O)[C@@]34NC(=O)[C@]5(CCCN5C3=O)C[C@H]4C2(C)C)O1`, the 50% inhibitory concentration (IC50) (in general, the midpoint of a concentration-inhibition curve) with MCF7 is over 10 µM; in the assay with K562, 53 µM; in the assay on A549 it was over 10 µM; in the assay on HL-60 it was over 10 µM.

As for `CC(C)CC(=O)OC(/C(=N/O)C(N)=O)C(C)C` (configuration not stated), the IC50 in the assay on MCF7, in the assay on K562, in the assay with A549 and in the assay on HL-60 was over 10 µM in each case.

As to `C[C@H]1NC(=O)c2ccccc2-n2c1nc1ccccc1c2=O`, the IC50 with MCF7, with K562, in the assay with A549 and in the assay with HL-60 was over 10 µM in each case.

For `C[C@@H]1NC(=O)c2ccccc2-n2c1nc1c(O)cccc1c2=O`, the IC50 with MCF7, with K562, in the assay on A549 and with HL-60 was over 10 µM throughout.

Turning to `O=C1NCc2nc3c(O)cccc3c(=O)n2-c2ccccc21`, the IC50 with MCF7, with K562, with A549 and in the assay on HL-60 was over 10 µM throughout.

`C[C@@H]1NC(=O)c2ccccc2-n2c1nc1c(c2=O)C=CC=CO1`: the IC50 with MCF7, in the assay on K562, with A549 and with HL-60 was over 10 µM each time.

On to `CC1(C)C=Cc2c3c(cc(Cl)c2O1)[C@@]1(C(=O)N3)[C@H](O)[C@@]23NC(=O)[C@]4(CCCN4C2=O)C[C@H]3C1(C)C`, for which the 50% inhibitory concentration (IC50) in the assay on MCF7 was over 10 µM; in the assay on K562, 44 µM; in the assay on A549, over 10 µM; in the assay with HL-60 it was over 10 µM.

`CC1(C)C=Cc2c(ccc3c2NC(=O)[C@@]32[C@H](O)[C@@]34NC(=O)[C@]5(CCCN5C3=O)C[C@H]4C2(C)C)O1` [SCLEROTIAMIDE]: the half-inhibitory concentration (IC50) in the assay with MCF7 was over 10 µM; with K562, 26 µM; with A549, over 10 µM; with HL-60, 45 µM.
